# Screening results from PubChem.
# The list is not random: actives were taken first. Their share in the collection is about 3.7%.
# Yeast growth inh = yeast BB579 growth reduction in restrictive medium; AID 804; actives 0.51% (n = 140,000); inhibition, % at 10 µM; S. cerevisiae BB579 growth, OD615, 48 h;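 active = inhibition above a set limit, 3 SD over the mean compound inhibition, cut at about 44% in these data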
#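 Test system: DeaD yeast strain BB579 / Buffer or medium: restrictive glucose-based CSMM-D medium / Doses: single 10 µM dose / Schedule: 4 h cell preincubation, 48 h compound exposure, 30 °C humidified / Technique: culture absorbance at 615 nm / Controls: amphotericin B positive control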
# HMGR II inh = E. faecalis class II HMG-CoA reductase inhibition. purified E. faecalis HMGR, NADPH absorbance 340 nm kinetic. inhibition, % at 10 µM. actives 0.41% (n = 190,000). AID 1066;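 active = inhibition above a set limit, the median over all tested compounds plus 3 SD, cut at about 9.5% in these data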;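 note: enzyme runs in reverse so mevalonate oxidation gives rising NADPH absorbance; 0% = complete reaction with DMSO and 100% = background rate lacking mevalonate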
# Yeast lifespan up = yeast lifespan extension. S. cerevisiae growth with nicotinamide, OD615; deaD strain in restrictive glucose medium. AID 775. inhibition of the nicotinamide effect, % at 10 µM. actives 0.68% (n = 130,000);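 active = inhibition above a set limit, placed 3 SD over the median of all compounds, cut at about 26% in these data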;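 note: 0% = nicotinamide-treated wells and 100% = cells grown without nicotinamide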
#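 Assay system: engineered S. cerevisiae DeaD replicative-lifespan strain, galactose-grown log-phase cells; Buffer or medium: CSMM-D glucose medium, restrictive; Probe or stimulus: nicotinamide 1.5 mM; Compound: single dose 10 µM compound, 0.25% DMSO; Schedule: 4 h preincubation then 48 h treatment at 30 °C; Technique: OD615 measurement.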
# RAM inhibit = yeast RAM network inhibition. S. cerevisiae dse1pr::URA3 reporter, 5-FOA growth OD615, 2 d; analog-sensitive cbk1-as2 kinase mutant strain. inhibition, % at 50 µM. actives 1.8% (n = 190,000). AID 868;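 active = inhibition above a set limit, 3 SD over mean compound inhibition, cut at about 8.4% in these data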;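 note: 0% = DMSO-only wells with no growth and 100% = 10 µM 1-NA-PP1 full growth; inhibition rescues growth on 5-FOA so higher OD means more RAM inhibition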
# INS promoter inh = TRM-6 insulin promoter activity inhibition | AID 1273 | actives 0.9% (n = 130,000) | inhibition, % at 2 µM | TRM-6 cells, insulin promoter-eGFP reporter, imaging; reporter expression induced with tamoxifen;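 active = inhibition above the mean plus 3 SD, with well images judged a real hit on visual review, cut at about 60% in these data, passing the limit was not always enough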
# An asterisk follows results filed as active; x = not tested or not shown; ! = not active in a repeat.
SMILES,Yeast growth inh,HMGR II inh,Yeast lifespan up,RAM inhibit,INS promoter inh
Cc1cc(/C=N/n2cnnc2)c(C)n1-c1ccc(Cl)cc1,2,0,3,2,-128
COCCNC(=O)CCCn1c(=O)c2cc(OC)c(OC)cc2n(CC(=O)NCCC2=CCCCC2)c1=O,x,-5,x,3,75*
c1ccc2c(c1)COC(CNC1CCCCC1)OC2,x,-1,x,0,x
CCSC1=N/C(=C\c2cccnc2)C(=O)N1c1ccccc1,-47,1,1,0,-18
Cc1cccc(Nc2nnc(SCC(=O)NCc3cccs3)s2)c1C,-5,-10,3,-1,-11
O=C(CCc1nnc(-c2ccsc2)o1)N1CCCCC1CCn1ccnc1 (stereo not given),x,0,x,0,-39
O=C(/C=C/c1cc([N+](=O)[O-])ccc1OC(F)F)Nc1ccc(OC(F)F)cc1,x,-6,x,2,29
OCC(O)/C=N/Nc1nc(N2CCCCC2)nc(N2CCCCC2)n1 (stereo not given),x,-2,x,3,-33
CN(C)c1oc(-c2ccccc2Cl)nc1P(=O)(c1ccccc1)c1ccccc1,-2,-6,4,2,-54
O=[N+]([O-])c1cc(Cl)cc(/C=N/Nc2nc3ccccc3s2)c1O,x,3,x,2,x
COc1ccccc1N=Nc1nc(-c2ccccc2)c(-c2ccccc2)[nH]1,-59,-3,-4,5,-7
CCN1CCN(c2ccc(NC(=O)c3cccc(F)c3)cc2Cl)CC1,x,10*,x,0,x
ONc1cccnc1-n1nc(C(F)(F)F)cc1C(F)(F)F,x,2,x,2,x
CCOC(=O)c1nnn(-c2nonc2-n2cccc2)c1CCl,-21,-5,55*,1,19
CCc1ccc(NC(=O)C(=O)NCCN2CCN(S(C)(=O)=O)CC2)cc1,x,11*,x,1,x
COc1ccccc1-c1cc(C(=O)N2CCCc3ccccc32)no1,x,-3,x,8,11
O=C1NCC2=C1C(c1ccc(Br)cc1)Nc1ccccc1N2 (stereo not given),-48,1,92*,0,x
CCCc1nc2ccccc2n1CCOc1ccccc1,-32,-3,-3,0,25
Cc1ccc(NC(=O)CCC(=O)NNC(=O)c2ccccc2[N+](=O)[O-])c(C)c1,x,-3,x,1,x
O=C(O)c1ccc(COc2ccccc2/C=C2\NC(=O)N(Cc3ccc(F)cc3)C2=O)cc1,x,11*,x,4,x
COc1ccc(C(=O)OCC(=O)NC(=O)NC2CCCC2)c(OC)c1,x,9,x,1,x
S=c1[nH]nc(COc2ccccc2)n1/N=C/c1ccncc1,x,8,x,2,-12
O=C(O)C1CC=CCC1C(=O)NNc1ccccc1 (stereo not given),x,-2,x,0,x
Cc1cc(C)c(NC(=S)N(CCCN2CCN(C)CC2)Cc2cccs2)c(C)c1,x,-3,x,1,7
Cc1nn(CC(=O)Nc2cccnc2)c(=O)c2ccccc12,x,-1,x,-1,x
SMILES,Yeast growth inh,HMGR II inh,Yeast lifespan up,RAM inhibit,INS promoter inh
Cc1ccc(C(CC(=O)c2ccc(Cl)cc2)C(=O)O)cc1 (stereo not given),x,1,x,1,31
O=[N+]([O-])c1ccc(O)c(/C=N/Nc2ccccn2)c1,99*,-12,-9,-1,x
Cc1ccc(NC(=O)CCN2C(=O)OC(C)(C)C2(C)O)cc1 (stereo not given),x,1,x,2,-33
Cc1ccc(NC2=C(Cl)C(=O)OC2OC(=O)c2ccc(C)cc2)cc1 (stereo not given),x,-1,x,9.9*,x
Cc1ccc(-n2c(C)cc(C(=O)COC(=O)c3ccc[nH]c3=O)c2C)cc1,93*,2,-6,0,7
Cc1ccc(-c2cn3cccnc3n2)cc1NC(=O)c1cccs1,-15,2,-1,0,x
Cc1ccccc1NC(=O)Nc1nnc(Cc2ccc([N+](=O)[O-])cc2)s1,-17,5,-4,2,x
O=C(NCCn1cc(SCc2ccc(F)cc2)c2ccccc21)c1c(F)cccc1F,18,-8,1,5,-110
COc1ccc(OC)c(-c2csc(N(Cc3ccco3)C(=O)c3cccs3)n2)c1,-16,-5,-9,9.1*,-3
Cc1cc(C)nc(NS(=O)(=O)c2ccc(NC(=O)CCN3C(=O)c4ccccc4C3=O)cc2)n1,6,0,38*,0,-14
Cc1nnc(SCc2ccccc2Cl)n1CC1CCCO1 (stereo not given),10,16*,-15,-1,30
Cc1cc(C)c2c(N)c(C(=O)c3ccc(Cl)c(Cl)c3)sc2n1,x,-5,x,1,70*
O=C(NNC(=S)NC(=O)C12CC3CC(CC(C3)C1)C2)c1ccncc1,74*,-2,-3,-1,x
CCCCC(=O)Nc1sc2c(c1C(=O)OCC)CCC(C=O)=C2Cl,-17,-2,-1,9.2*,x
Cc1ccc(NC(=O)CN2C(=O)NC(Cc3ccccc3)C2=O)c(Br)c1 (stereo not given),x,10*,x,5,x
CC(C)C(C)(C#N)NC(=O)CSc1nc2scc(-c3ccc(F)cc3)c2c(=O)n1Cc1ccccc1 (stereo not given),-10,-6,-4,0,x
CC(=C1C(=O)c2ccccc2C1=O)N1CCN(CCN=CC2=C(O)CC(C)(C)CC2=O)CC1,-19,4,34*,-2,-13
CN(C)c1ccc(N=Nc2ccc(S(=O)(=O)O)cc2)c2ccccc12,x,-1,x,10*,29
CN(CC(O)COCc1ccc2c(c1)OCO2)C1CCCCC1 (stereo not given),-7,0,4,1,-31
COc1ccc(/C=N/NC(C)(C)C)c(OC)c1,x,-6,x,-1,18
C=C(C(=O)c1ccccc1)C(CC(=O)c1ccccc1)c1ccccc1 (stereo not given),-15,-1,39*,7,x
C#CCn1c(-c2cccs2)nc2ccccc21,x,14*,x,0,93*
CC(C)CCn1c(=O)c(C(=O)N/N=C/c2cccc(F)c2)c(O)c2ccccc21,13,-3,38*,0,x
COc1cccc(C(C2=C(O)CC(C)(C)CC2=O)C2C(=O)CC(C)(C)CC2=O)c1 (stereo not given),-32,-3,22,0,21
CC(=O)c1ccccc1OC(=O)CCN1C(=O)c2ccccc2C1=O,x,13*,x,0,x
SMILES,Yeast growth inh,HMGR II inh,Yeast lifespan up,RAM inhibit,INS promoter inh
N=C(CC1CC(=O)NC(=O)C1)C1=C(O)CCCC1=O,-15,-2,4,0,-18
O=C(/C=C/c1cccc([N+](=O)[O-])c1)NCCSCc1c(Cl)cccc1Cl,-46,-7,-1,9.7*,-17
CC(O)CNc1nc2ccccc2n1CC(=O)NC12CC3CC(CC(C3)C1)C2 (stereo not given),x,1,x,1,-29
O=C(CCCc1nc(-c2ccccc2Cl)no1)N1CCOCC1,x,0,x,-1,32
C[C@@H](C(=O)NCc1ccc(S(C)(=O)=O)cc1)[C@H]1C[C@]1(C)[C@H](NC(=O)OCc1ccccc1)c1ccccc1,-23,2,3,9.2*,-27
COc1ccc(N=C2NC(=O)/C(=C\C=C\c3ccccc3)S2)cc1,x,-5,x,1,x
